The source made the active and inactive calls. No cut-off for these calls is given here.
Tests used:
Rattus norvegicus [1] = experiment: Ability to decrease blood glucose levels in fasted rats at the dose of 0.6 mmol/kg was determined; No effect; assay type: functional, organism-based
Summary of the method: (§1)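 Male Sprague–Dawley SIV-50 or Mus Rattus rats (160–200 g), 6–12 per group, fasted overnight. Oral tube dosing as neutral aqueous solution or 1:1 Cremophor EL/water emulsion, 10 mL/kg. Retro-orbital blood taken before and at 2, 4 and 6 h; glucose measured enzymatically (HK/G6PDH). Change expressed relative to controls; two-sided Student's t test.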

Rattus norvegicus [2] = species on record: Rattus norvegicus; experiment: Effective dose at which 50% of the rats show at least a 25% decrease of blood glucose levels compared to controls; assay type: functional
Summary of the method: (§2)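 Overnight-fasted male rats (Sprague–Dawley SIV-50 or Mus Rattus, 160–200 g), 6–12 per group, dosed orally at 10 mL/kg as neutral aqueous solution or 1:1 Cremophor EL/water emulsion. Retro-orbital blood glucose by HK/G6PDH before and 2, 4, 6 h post-dose. ED50 (25%) = dose at which 50% of rats show ≥25% fall versus controls. Derived by linear or log-linear regression over at least four doses.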

[3] = Tested for its effect on hepatic epoxide hydrolase; No significant inhibition up to 1e-3 mol/L
[4] = Compound was tested for its lethality in mice when administered perorally; assay type: ADME, organism-based; details: mouse, in vivo, po
Summary of the method: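 Groups of five female NMR mice (22-26 g), water ad libitum, food reduced to 50 g/kg body weight 18 h before dosing; single oral administration.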

Rattus norvegicus [5] = experiment: Ability to decrease blood glucose levels in fasted rats at the dose of 0.6 mmol/kg was determined; assay type: functional; summary of the method: as §1
Rattus norvegicus [6] = species on record: Rattus norvegicus; experiment: Effective dose at which 50% of the rats show at least a 25% decrease of blood glucose levels compared to controls; Not feasible; assay type: functional, organism-based; summary of the method: as §2
Rattus norvegicus [7] = species on record: Rattus norvegicus; experiment: Effective dose at which 50% of the rats show at least a 25% decrease of blood glucose levels compared to controls; Reverse effect at higher dose

Row | SMILES | Decrease (Rattus norvegicus [1]) | ED50 (Rattus norvegicus [2]) [µmol/kg] | Effect [3] | Decrease (Rattus norvegicus [5]) [%] | also measured
1 | CCOC(=O)C1(CCCc2ccccc2)OC1(C)C (stereo not given) | inactive |  |  |  | 
2 | CCOC(=O)C1(CCCc2cccc(C(F)(F)F)c2)CO1 (stereo not given) |  | 170 | No significant inhibition up to 1e-3 mol/L | <47 | LD50 [4]: 860 µmol/kg
3 | CCOC(=O)C1(CCCCc2ccccc2)CO1 (stereo not given) |  | 600 | No significant inhibition up to 1e-3 mol/L | <44 | 
4 | CCOC(=O)C1(CCCc2ccccc2)OC12CCCCC2 (stereo not given) | inactive |  |  |  | 
5 | CCOC(=O)C1(CCCCCCc2ccccc2)CO1 (stereo not given) |  |  |  | 24 | ED50 (Rattus norvegicus [6]): inactive
6 | CCOC(=O)C1(CCCCCCCc2ccccc2)CO1 (stereo not given) |  |  |  | 18 | ED50 (Rattus norvegicus [6]): inactive
7 | NC(=O)C1(CCCc2ccccc2)CO1 (stereo not given) | inactive |  |  |  | 
8 | CCNC(=O)C1(CCCc2ccccc2)CO1 (stereo not given) | inactive |  |  |  | 
9 | CCOC(=O)C1(CCCc2ccccc2Cl)CO1 (stereo not given) |  |  |  | <11 | 
10 | CCOC(=O)C1(CCCc2ccc(F)cc2)CO1 (stereo not given) |  |  |  | <37 | LD50 [4]: 3960 µmol/kg
11 | O=C([O-])C1(CCCc2cccc(C(F)(F)F)c2)CO1.[Na+] (stereo not given) |  | 80 | No significant inhibition up to 1e-3 mol/L | <77 | 
12 | CCOC(=O)C1(CCc2ccccc2)CO1 (stereo not given) | inactive |  | No significant inhibition up to 1e-3 mol/L |  | 
13 | CCOC(=O)C1(CCCc2cccc(Cl)c2)CO1 (stereo not given) |  | 680 |  | <26 | 
14 | CCOC(=O)C1(CCCc2ccc(Cl)cc2)OC12CCCCC2 (stereo not given) | inactive |  |  |  | 
15 | CCOC(=O)C1OC1CCc1ccccc1 (stereo not given) | inactive |  |  |  | 
16 | CCOC(=O)C1(CCCc2ccccc2)CO1 (stereo not given) |  | 1170 | No significant inhibition up to 1e-3 mol/L | <19 | 
17 | CCOC(=O)C1(CCCCCc2ccccc2)CO1 (stereo not given) |  |  | No significant inhibition up to 1e-3 mol/L | <18 | LD50 [4]: 880 µmol/kg; ED50 (Rattus norvegicus [7]): 80 µmol/kg

Row | SMILES | Decrease (Rattus norvegicus [1]) | ED50 (Rattus norvegicus [2]) [µmol/kg] | Effect [3] | Decrease (Rattus norvegicus [5]) [%] | also measured
18 | O=C([O-])C1(CCCc2ccc(Cl)cc2)CO1.[Na+] (stereo not given) |  | 180 |  | <68 | 
19 | O=C([O-])C1(CCCCCc2ccccc2)CO1.[Na+] (stereo not given) |  |  | No significant inhibition up to 1e-3 mol/L | <29 | LD50 [4]: 1060 µmol/kg; ED50 (Rattus norvegicus [6]): inactive
20 | CCOC(=O)C1(CCCCCCCc2ccc(Cl)cc2)CO1 (stereo not given) |  | 270 |  | <49 | LD50 [4]: 950 µmol/kg
21 | COC(=O)C1OC1CCCc1ccccc1 (stereo not given) | inactive |  |  |  | 
22 | CCOC(=O)C1(CCCc2ccc(Cl)cc2)CO1 (stereo not given) |  | 200 | No significant inhibition up to 1e-3 mol/L | <30 | LD50 [4]: 2720 µmol/kg
23 | CCOC(=O)C1(CCCc2ccc(C)cc2)CO1 (stereo not given) |  |  | No significant inhibition up to 1e-3 mol/L | <27 | 
24 | CCOC(=O)C1(Cc2ccccc2)CO1 (stereo not given) | inactive |  | No significant inhibition up to 1e-3 mol/L |  | 
25 | O=C([O-])C1(CCCCCc2ccc(Cl)cc2)CO1.[Na+] (stereo not given) |  | 30 | No significant inhibition up to 1e-3 mol/L | 80 | LD50 [4]: 1640 µmol/kg
26 | CCOC(=O)C1(CCCCCCCCc2ccccc2)CO1 (stereo not given) | inactive |  |  |  | 
27 | CCOC(=O)C1(CCCc2ccc(Cl)cc2)OC1(C)C (stereo not given) |  |  |  | 10 | 
28 | CCOC(=O)C1(CCCc2ccc(OC)cc2)CO1 (stereo not given) | inactive |  |  |  | 
29 | CCOC(=O)C1(CCCc2ccc(C(C)(C)C)cc2)CO1 (stereo not given) | inactive |  |  |  | 
30 | CCOC(=O)C1(CCCCCc2ccc(Cl)cc2)CO1 (stereo not given) |  | 20 | No significant inhibition up to 1e-3 mol/L | 80 | LD50 [4]: 930 µmol/kg
31 | CCOC(=O)C1(CCCc2ccc(Cl)c(Cl)c2)CO1 (stereo not given) |  | 330 | No significant inhibition up to 1e-3 mol/L | <29 | LD50 [4]: 2870 µmol/kg
32 | CCN(CC)C(=O)C1(CCCc2ccccc2)CO1 (stereo not given) | inactive |  |  |  | 
33 | CCOC(=O)C1(CCCc2cc(Cl)ccc2OC)CO1 (stereo not given) | inactive |  |  |  | 
